Assay results from ChEMBL document CHEMBL2146441, “2,6-Disubstituted imidazo[2,1-b][1,3,4]thiadiazoles: search for anticancer agents” (2012).

Legend:
Format in all cases: functional
HT-29 = assay: Cytotoxicity against human HT-29 cells assessed as cell growth at 10^-5 M after 48 hrs by SRB assay; settings: HT-29, 48 h, read-out: Activity
Method in brief: (§1)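 NCI-60 five-dose screen. Cells were grown in RPMI 1640 with 5% FBS and seeded at 5000–40,000 cells/well according to doubling time. They were pre-incubated 24 h at 37 °C in 5% CO₂, and time-zero (Tz) plates were TCA-fixed at drug addition. Five 10-fold dilutions of DMSO stock were applied for 48 h. Read-out was SRB staining, 515 nm absorbance, with percent growth calculated versus Tz and untreated control.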

SK-MEL-2 [1] = assay: Cytotoxicity against human SK-MEL-2 cells assessed as cell growth at 10^-5 M after 48 hrs by SRB assay; settings: SK-MEL-2, 48 h, read-out: Activity
IGROV-1 = assay: Cytotoxicity against human IGROV1 cells assessed as cell growth at 10^-5 M after 48 hrs by SRB assay; settings: IGROV-1, 48 h, read-out: Activity; method in brief: as §1
OVCAR-4 = assay: Cytotoxicity against human OVCAR4 cells assessed as cell growth at 10^-5 M after 48 hrs by SRB assay; settings: OVCAR-4, 48 h, read-out: Activity
SW-620 [2] = assay: Growth inhibition of human SW620 cells after 48 hrs by SRB assay; settings: SW-620, 48 h; for CC50: read-out: LC50 (the source's name)
Method in brief: (§2)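 Adherent NCI-60 lines grown in RPMI 1640 with 5% FBS, seeded at 5000–40,000 cells/well, and preincubated 24 h at 37 °C, 5% CO2. Compound, stocked in DMSO, given either once at 10^-5 M or at five 10-fold dilutions for 48 h. Cells fixed with cold TCA (final 10%), stained with 0.4% SRB, and read at 515 nm. GI50 taken as 50% reduction in net protein increase versus time-zero and control plates.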

SF-268 [3] = assay: Growth inhibition of human SF268 cells after 48 hrs by SRB assay; settings: SF-268, 48 h; method in brief: as §2
PC-3 = assay: Growth inhibition of human PC3 cells after 48 hrs by SRB assay; settings: PC-3, 48 h; for CC50: read-out: LC50 (the source's name); method in brief: as §2
SR [4] = assay: Cytotoxicity against human SR cells assessed as cell growth at 10^-7 M after 48 hrs by SRB assay; settings: read-out: Activity
SF-268 [5] = assay: Cytotoxicity against human SF268 cells assessed as cell growth at 10^-7 M after 48 hrs by SRB assay; settings: SF-268, 48 h, read-out: Activity
SF-539 = assay: Cytotoxicity against human SF539 cells assessed as cell growth at 10^-7 M after 48 hrs by SRB assay; settings: SF-539, 48 h, read-out: Activity
Malme-3M [6] = assay: Cytotoxicity against human MALME-3M cells assessed as cell growth at 10^-7 M after 48 hrs by SRB assay; settings: read-out: Activity
UACC-257 = assay: Cytotoxicity against human UACC257 cells assessed as cell growth at 10^-7 M after 48 hrs by SRB assay; settings: UACC-257, 48 h, read-out: Activity
SW-620 [7] = assay: Cytotoxicity against human SW620 cells assessed as cell growth at 10^-4 M after 48 hrs by SRB assay; settings: SW-620, 48 h, read-out: Activity
SF-295 = assay: Cytotoxicity against human SF295 cells assessed as cell growth at 10^-4 M after 48 hrs by SRB assay; settings: SF-295, 48 h, read-out: Activity
SK-MEL-28 = assay: Cytotoxicity against human SK-MEL-28 cells assessed as cell growth at 10^-4 M after 48 hrs by SRB assay; settings: SK-MEL-28, 48 h, read-out: Activity
A498 = assay: Cytotoxicity against human A498 cells assessed as cell growth at 10^-4 M after 48 hrs by SRB assay; settings: A498, 48 h, read-out: Activity
Method in brief: (§3)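 NCI-60 screen: lines kept in RPMI 1640 with 5% FBS, seeded at 5000–40,000 cells/well by doubling time, preincubated 24 h at 37 °C in 5% CO2. Time-zero plates TCA-fixed at drug addition. DMSO stocks diluted in medium, 48 h exposure. Fixation in cold TCA (final 10% adherent, 16% suspension), 0.4% SRB stain, solubilised in 10 mM Tris base, A515. Percent growth computed against control and time-zero.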

SN12C = assay: Cytotoxicity against human SN12C cells assessed as cell growth at 10^-4 M after 48 hrs by SRB assay; settings: read-out: Activity
MDA-MB-231 [8] = assay: Cytotoxicity against human MDA-MB-231 cells assessed as cell growth at 10^-4 M after 48 hrs by SRB assay; settings: MDA-MB-231, 48 h, read-out: Activity
MDA-MB-468 = assay: Cytotoxicity against human MDA-MB-468 cells assessed as cell growth at 10^-4 M after 48 hrs by SRB assay; settings: MDA-MB-468, 48 h, read-out: Activity
RXF 393 = assay: Cytotoxicity against human RXF393 cells assessed as cell growth at 10^-7 M after 48 hrs by SRB assay; settings: RXF 393, 48 h, read-out: Activity
MDA-MB-231 [9] = assay: Cytotoxicity against human MDA-MB-231 cells assessed as cell growth at 10^-7 M after 48 hrs by SRB assay; settings: MDA-MB-231, 48 h, read-out: Activity
NCI-H460 = assay: Cytotoxicity against human NCI-H460 cells assessed as cell growth at 10^-8 M after 48 hrs by SRB assay; settings: NCI-H460, 48 h, read-out: Activity
Malme-3M [10] = assay: Cytotoxicity against human MALME-3M cells assessed as cell growth at 10^-8 M after 48 hrs by SRB assay; settings: read-out: Activity
SK-MEL-2 [11] = assay: Cytotoxicity against human SK-MEL-2 cells assessed as cell growth at 10^-8 M after 48 hrs by SRB assay; settings: SK-MEL-2, 48 h, read-out: Activity
A549 = assay: Cytotoxicity against human A549 cells assessed as cell growth at 10^-6 M after 48 hrs by SRB assay; settings: A549, 48 h, read-out: Activity; method in brief: as §3
KM12 [12] = assay: Cytotoxicity against human KM12 cells assessed as cell growth at 10^-6 M after 48 hrs by SRB assay; settings: KM12, 48 h, read-out: Activity
OVCAR-3 = assay: Cytotoxicity against human OVCAR3 cells assessed as cell growth at 10^-6 M after 48 hrs by SRB assay; settings: OVCAR-3, 48 h, read-out: Activity
KM12 [13] = assay: Growth inhibition of human KM12 cells after 48 hrs by SRB assay; settings: KM12, 48 h; method in brief: as §2
SR [14] = assay: Cytotoxicity against human SR cells assessed as cell growth at 10^-5 M after 48 hrs by SRB assay; settings: read-out: Activity

SMILES	growth at 10 µM (HT-29) [%]	growth at 10 µM (SK-MEL-2 [1]) [%]	growth at 10 µM (IGROV-1) [%]	growth at 10 µM (OVCAR-4) [%]	GI50 (SW-620 [2]) [µM]	TGI (SW-620 [2]) [µM]	CC50 (SW-620 [2]) [µM]	GI50 (SF-268 [3]) [µM]	LC50 (SF-268 [3]) [µM]	TGI (SF-268 [3]) [µM]	GI50 (PC-3) [µM]	TGI (PC-3) [µM]	CC50 (PC-3) [µM]	growth at 0.1 µM (SR [4]) [%]	growth at 0.1 µM (SF-268 [5]) [%]	growth at 0.1 µM (SF-539) [%]	growth at 0.1 µM (Malme-3M [6]) [%]	growth at 0.1 µM (UACC-257) [%]	growth at 100 µM (SW-620 [7]) [%]	growth at 100 µM (SF-295) [%]	other results
COc1ccc(-c2nn3cc(-c4ccc(O)cc4O)nc3s2)cc1	9	9	9	-60	3.96	> 100	> 100	2.42	> 100	41.1	1.95	> 100	> 100	85	96	101	90	92	6	-13	growth at 100 µM (SK-MEL-28): -26%; growth at 100 µM (A498): -37%; growth at 100 µM (SN12C): 2%; growth at 100 µM (MDA-MB-231 [8]): -19%; growth at 100 µM (MDA-MB-468): -27%; growth at 0.1 µM (RXF 393): 104%; growth at 0.1 µM (MDA-MB-231 [9]): 99%; growth at 0.01 µM (NCI-H460): 101%; growth at 0.01 µM (Malme-3M [10]): 87%; growth at 0.01 µM (SK-MEL-2 [11]): 93%; growth at 1 µM (A549): 86%; growth at 1 µM (KM12 [12]): 86%; growth at 1 µM (OVCAR-3): 89%; Concentration killing 50% of cells (LC50) (KM12 [13]): > 100 µM; GI50 (KM12 [13]): 3.61 µM; TGI (KM12 [13]): > 100 µM; growth at 10 µM (SR [14]): 6%
COc1ccc(-c2nn3cc(-c4cccc(N)c4)nc3s2)cc1	27	39	20	7	6.08	76.6	> 100	4.13	> 100	27.2	1.2	20.8	> 100	102	101	100	97	109	-5	-27	growth at 100 µM (SK-MEL-28): -39%; growth at 100 µM (A498): -67%; growth at 100 µM (SN12C): 4%; growth at 100 µM (MDA-MB-231 [8]): -35%; growth at 100 µM (MDA-MB-468): -16%; growth at 0.1 µM (RXF 393): 85%; growth at 0.1 µM (MDA-MB-231 [9]): 81%; growth at 0.01 µM (NCI-H460): 100%; growth at 0.01 µM (Malme-3M [10]): 102%; growth at 0.01 µM (SK-MEL-2 [11]): 93%; growth at 1 µM (A549): 95%; growth at 1 µM (KM12 [12]): 84%; growth at 1 µM (OVCAR-3): 86%; Concentration killing 50% of cells (LC50) (KM12 [13]): > 100 µM; GI50 (KM12 [13]): 5.34 µM; TGI (KM12 [13]): 27.5 µM; growth at 10 µM (SR [14]): 26%
